Compound activity: PubChem, several laboratories
WT yeast gro inh – growth inhibition of WT yeast, mitochondrial fusion screen; mitochondrial fusion phenotypic screen, WT strain; inhibition, % at 10 µM; hit rate 2.1% among 190,000; AID 1362; in the data active = inhibition above about 58%; tested in S. cerevisiae
ROMK mod – modulates human ROMK potassium channel activity; P48048; Tet-inducible ROMK, thallium flux fluorescence; actives lie on both sides; B-score at 10 µM; hit rate 2% among 130,000;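 active = signal ratio slope over the read window, or its plate-corrected B-score, at least 3 SD from the plate mean, either direction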;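 also: B-score of the F/F0 ratio slope over 7 to 12 s after thallium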
Target sequence (P48048 whole entry, looked up): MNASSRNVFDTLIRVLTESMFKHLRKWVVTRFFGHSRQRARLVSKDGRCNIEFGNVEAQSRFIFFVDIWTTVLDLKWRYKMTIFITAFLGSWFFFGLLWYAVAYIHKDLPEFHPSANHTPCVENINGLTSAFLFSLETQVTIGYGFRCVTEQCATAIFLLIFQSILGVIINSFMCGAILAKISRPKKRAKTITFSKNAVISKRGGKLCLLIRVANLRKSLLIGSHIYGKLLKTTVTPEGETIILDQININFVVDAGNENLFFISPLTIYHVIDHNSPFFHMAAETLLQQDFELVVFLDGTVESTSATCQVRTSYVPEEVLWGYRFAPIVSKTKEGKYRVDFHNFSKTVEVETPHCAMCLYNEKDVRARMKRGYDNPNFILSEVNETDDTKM
p47phox inh – inhibitors of human p47phox binding | inhibition, % at 24.7 µM | AID 1274 | p47phox/p22phox peptide binding, fluorescence polarization, 2 h | hit rate 0.53% among 220,000 | P14598;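 active = inhibition above about 30%, limit read from the data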
14-3-3 Bad inh – disrupts binding of bovine 14-3-3 zeta to phospho-Bad peptide; TR-FRET 14-3-3zeta/Dy647-pBad peptide displacement, 1 h; hit rate 0.71% among 220,000; inhibition, % at 21.7 µM; P63103;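 active = inhibition above about 70%, limit read from the data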
Target sequence (P63103 whole entry, looked up): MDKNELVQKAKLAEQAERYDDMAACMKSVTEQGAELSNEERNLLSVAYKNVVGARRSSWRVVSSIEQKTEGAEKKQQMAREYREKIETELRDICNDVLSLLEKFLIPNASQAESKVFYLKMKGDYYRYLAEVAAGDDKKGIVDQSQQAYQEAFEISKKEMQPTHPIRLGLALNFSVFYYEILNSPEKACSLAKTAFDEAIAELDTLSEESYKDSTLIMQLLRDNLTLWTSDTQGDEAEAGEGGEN
Cl transport mod – modulators of human KCC2 chloride dependent transport | hit rate 2.2% among 190,000 | B-score of Tl+ flux slope (higher = more flux/activation; lower = inhibition) at 10 µM | AID 1456 | KCC2 cells, thallium flux FluoZin-2 fluorescence;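 active = thallium flux slope and its plate-corrected score both differing from the plate sample mean at a set confidence after two filtering rounds, in either direction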;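 also: slope of fluorescence scaled to starting intensity during 10 to 20 s after thallium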
RBBP9 inh – blocks human serine hydrolase RBBP9; inhibition, % at 7.94 µM; recombinant RBBP9, FP-Rh probe fluorescence polarization; O75884; hit rate 0.2% among 220,000;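 active = inhibition above the campaign mean of all tested compounds plus 3 SD, cut at about 14% in these data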
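System: RBBP9 protein | Quantity: 2.5 µM RBBP9 dispensing solution, before mixing | Reagent: FP-Rh probe, 375 nM dispensing solution | Timing: Enzyme-compound preincubation 30 min, then probe labeling 45 min, 25 °C | Measured by: Fluorescence polarization | Read-out: % inhibition | Replication: One well per compound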
ROMK hit retest – retested hit modulating human ROMK potassium channel. ROMK thallium flux, fluorescence ratio; stronger effect = lower value. hit rate 54% among 3,000. normalized thallium flux (F/F0 slope) at 10 µM. AID 1917. shares compounds with ROMK mod;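 active = Flux at 10 µM at least 3 SD below or above vehicle control mean in one or both replicates; inconclusive = no clear call, values can overlap the other calls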
Large screens that a line does not name were inactive (follow-up assays come after a bar, where shown). In the library only some 5.8% were active in any assay of this set; here they are far more common.

CN(c1ccccc1)c1ccc(/C=C(\C#N)c2nnc3n2CCCCC3)cc1[N+](=O)[O-]	none (no result: ROMK mod)
Cc1c(N=C(N)/N=C(\N)Nc2ccc(Br)cc2)c(=O)n(-c2ccccc2)n1C	none
CCOC(=O)c1ccc(N2C(=O)CC(NNC(=O)c3ccc(Br)s3)C2=O)cc1 (stereo not drawn)	none (no result: WT yeast gro inh, ROMK mod)
CC(C)CC(=O)N(c1ccc(F)cc1)C1C=CS(=O)(=O)C1 (stereo not drawn)	none (no result: ROMK mod)
N#CCc1c(C#N)c(N)nc(N2CCN(Cc3ccc4c(c3)OCO4)CC2)c1C#N	ROMK mod -5.6 | ROMK hit retest 0.048
COc1ccccc1-c1nc(-c2ccccn2)no1	none (no result: ROMK mod, Cl transport mod)
CC(C)CC(=O)/C(=C\c1ccc(Cl)cc1Cl)n1cncn1	ROMK mod -7.1 | ROMK hit retest 0.046
Cc1ccc(C)c(-n2c3nc(=O)[nH]c(=O)c-3cc3cc([N+](=O)[O-])ccc32)c1	none (no result: ROMK mod) | ROMK hit retest 0.043
O=C(Cn1ncc2c3ccccc3n(Cc3ccc(F)cc3)c2c1=O)N1CCN(c2ncccn2)CC1	ROMK mod -2.9 | ROMK hit retest 0.067
O=C(Nc1cccc(Cl)c1)Nc1ccnc(-c2cccnc2)n1	ROMK mod 2.4 | ROMK hit retest inactive
Fc1ccc(NCc2nnc(SCc3nnc(-c4ccccc4)o3)n2Cc2ccccc2)cc1	ROMK mod -4.8 | ROMK hit retest 0.05
CC(C)Cc1ccc(C(C)NC(=O)c2ccc(=O)[nH]c2)cc1 (stereo not drawn)	none
O=C(Cn1c(=O)oc2ccccc21)Nc1n[nH]c(=S)s1	none (no result: WT yeast gro inh, ROMK mod)
COCCNC(=O)/C(C#N)=C/c1ccc(OC(=O)c2cccs2)c(OC)c1	ROMK mod -4.4, p47phox inh 113 | ROMK hit retest 0.044
CC1CCCC(C)N1C(=O)COc1ccc([N+](=O)[O-])cc1Cl (stereo not drawn)	none (no result: Cl transport mod)
Cc1ccc(N=Cc2cc(Br)cc(Cl)c2O)cc1	ROMK mod 3.4 | ROMK hit retest 0.1
O=C(Nc1nc2ccccc2s1)c1ccc(N2CCCCC2)c([N+](=O)[O-])c1	none (no result: ROMK mod)
COCCOC(=O)/C(=C\c1cc(C(C)(C)C)c(O)c(C(C)(C)C)c1)C(C)=O	none (no result: WT yeast gro inh, ROMK mod) | ROMK hit retest 0.061
CC1(C)CC(=O)C(C=NCC2CCN(C(=O)Cc3ccccc3)CC2)=C(O)C1	ROMK mod -3.8 | ROMK hit retest inactive
COC(=O)c1cc(NC(=O)c2ccccc2)c(=O)oc1C/C=N\OCc1ccc(Cl)cc1Cl	ROMK mod -2.8 | ROMK hit retest 0.065
CC(=O)C1C(c2ccc(F)cc2)c2c(noc2C)CC1(C)O (stereo not drawn)	none (no result: WT yeast gro inh)
C=C(C)COc1ccc(-c2[nH]ncc2-c2ccc(OC)c(OC)c2)c(O)c1	ROMK mod 3.76 | ROMK hit retest inactive
CCCCc1nnc(NC(=O)COC)s1	none (no result: ROMK mod)
CC(C)(C)c1ccc(/C=N/NC(=S)NCc2ccccc2)cc1	none
COc1ccc(-c2nn(C)c(=O)c3ccccc23)cc1CNC(=O)NC1CCCCC1	none
Nc1nc(NCc2ccc(Cl)cc2)nc(NCCO)c1[N+](=O)[O-]	none (no result: WT yeast gro inh, ROMK mod) | ROMK hit retest inactive
COCCn1cnc2c1c(=O)n(CC(=O)OCC#N)c(=O)n2Cc1ccccc1	none
Cc1cccc(OCc2n(CC(=O)OC3CC(C)CCC3C(C)C)c3ccccc3[n+]2C)c1 (stereo not drawn)	ROMK mod -6.2 | ROMK hit retest 0.037
O=C(/C=C/c1ccccc1Cl)NCc1ccco1	none (no result: Cl transport mod)
NC1=NC(=O)/C(=C\c2cc([N+](=O)[O-])ccc2Cl)S1	ROMK mod -2 | ROMK hit retest 0.066
Oc1ccc2cc(Br)ccc2c1CN1CCCC1	none | ROMK hit retest 0.064
CC(=NCc1ccco1)c1c(O)n(C2CCCCC2)c(=O)[nH]c1=O	ROMK mod -2.8 (no result: Cl transport mod) | ROMK hit retest 0.058
C=CCNCCCCOc1ccccc1-c1ccccc1	ROMK mod -3 | ROMK hit retest 0.062
COc1ccccc1-c1cc(C(F)(F)F)nc(S(C)(=O)=O)n1	ROMK mod -3.9 | ROMK hit retest 0.06
NC(=O)c1c(NC(=O)COC(=O)c2ccc(S(=O)(=O)Nc3ccccc3)cc2)sc2c1CCCC2	none
COc1ccc(-c2nc(CN3CCC(C(=O)N4CCc5ccccc54)CC3)c(C)o2)cc1OC	none (no result: ROMK mod, Cl transport mod) | ROMK hit retest inconclusive
Cc1nnc(SCc2ccc([N+](=O)[O-])cc2)o1	none (no result: Cl transport mod)
Nc1c(CO)nnn1-c1ccccc1	none
C(#Cc1ccccc1)C[N+]1(CC#Cc2cccc3ccccc23)CCCC1	ROMK mod -4.51 | ROMK hit retest 0.0493
Cc1sc2ncn(CCn3cnc4sc(C)c(C)c4c3=O)c(=O)c2c1C	none
CC(=O)Cc1nsc(NC(=O)c2ccc(-c3cc(Cl)ccc3Cl)o2)n1	WT yeast gro inh 71.3, ROMK mod 3.79 | ROMK hit retest inactive
Cc1ccc(OCCNC(=O)C(=O)NCc2ccco2)cc1	ROMK mod 3 | ROMK hit retest 0.1
COCCN(C(=S)Nc1cccc(OC)c1)C(C)c1cccs1 (stereo not drawn)	none
CSc1ccc(/C=N/NC(=O)COc2ccc(Br)cc2Cl)cc1	none (no result: ROMK mod)
CC(C)(C)C1CCc2c(sc(NC(=O)C3CC=CCC3C(=O)O)c2C#N)C1 (stereo not drawn)	ROMK mod -3.5 | ROMK hit retest inconclusive
COc1ccc(C2=NOC(C(=O)NCc3cccs3)C2)cc1 (stereo not drawn)	ROMK mod 3.82 | ROMK hit retest inactive
Cc1cccc(NC(=S)N/N=C/C(C)c2ccccc2)c1C (stereo not drawn)	none (no result: ROMK mod)
O=C1OCC2=C1C(c1ccc(F)cc1)CC(=O)N2c1ccc(F)cc1 (stereo not drawn)	none
Cc1ccc(-c2ccc(/C=N/c3ncn[nH]3)o2)cc1Cl	ROMK mod 3.4 | ROMK hit retest inactive
Cc1cc(C(=O)Nc2ccc3c(c2)OCCO3)c(C)o1	none (no result: ROMK mod, Cl transport mod)
O=C(N/N=C/c1ccsc1)c1cc(-c2ccncc2)nc2ccccc12	ROMK mod 3 | ROMK hit retest inactive
CCc1ccc2[nH]c(=O)c(CN(CCN(CC)CC)C(=S)NCc3ccco3)cc2c1	ROMK mod -3.26 | ROMK hit retest 0.0643
Clc1ccc(-c2nnc(CSc3nnc(-c4cccs4)n3Cc3ccccc3)o2)cc1	none | ROMK hit retest inactive
S=c1[nH]c(-c2ccccc2)cn1/N=C/c1cccnc1	none (no result: WT yeast gro inh)
CC1(C)CC(CC(=O)O)(c2ccccc2)CCO1 (stereo not drawn)	none (no result: ROMK mod) | ROMK hit retest inactive
O=C(NCC1CC1)c1ccc(Oc2cc(Cl)cc(Cl)c2)o1	none (no result: WT yeast gro inh, ROMK mod)
Cc1cc2c(cc1S(=O)(=O)N(C)c1ccccc1)NC(=O)CO2	ROMK mod -4.99 | ROMK hit retest 0.0532
COC(=O)N/N=C/c1cc(C)n(-c2ccc(Br)cc2)c1C	none (no result: WT yeast gro inh, ROMK mod, Cl transport mod) | ROMK hit retest inactive
